Common to all, as to format: cell-based
Experiment [1] concerns B16F10 mouse melanoma cells. Briefly: MTT antiproliferative activity, B16F10. Particulars: read-out: IC50, B16F10. The gist of the method: (§1)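 Cells were pre-incubated for 24 h at 37°C in 5% CO2. Medium was replaced with test compound at 10−4, 10−5, 10−6, 10−7 and 10−8 M for 72 h at 37°C. After a PBS wash, MTT was added for at least 4 h at 37°C and OD was read at 570 nm. IC50 (50% cell killing) came from percent viability versus log concentration; mean ± SEM, n=3.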

Experiment [2] has as its system selected malignant cell lines (B16F10, MCF-7, HCT-116, A549, HepG2). Briefly: MTT antiproliferative activity, selected malignant cell lines as a panel. As to conditions: 72 h, read-out: IC50 values, range over the selected malignant cell lines. The gist of the method:
as §1

The test system of experiment [3] is Helf human embryonic lung fibroblast. Briefly: MTT antiproliferative activity, Helf. As to conditions: 72 h, read-out: IC50, Helf. The gist of the method:
as §1

Experiment [4] has as its system HCT-116 human colon cancer cells. Briefly: MTT antiproliferative activity, HCT-116. Particulars: read-out: IC50, HCT-116. The gist of the method:
as §1

Experiment [5] relates to human normal liver cells (L02). Briefly: MTT antiproliferative activity, L02. Particulars: 72 h, read-out: IC50, L02. In a few lines:
as §1

For experiment [6], the system named is MCF-7 human breast cancer cells. Briefly: MTT antiproliferative activity, MCF-7. As to conditions: read-out: IC50, MCF-7. In a few lines:
as §1

For experiment [7], the system named is HepG2 human hepatocarcinoma. Briefly: MTT antiproliferative activity, HepG2. As to conditions: read-out: IC50, HepG2. The gist of the method: as §1
The subject of experiment [8] is A549 human adenocarcinomic alveolar basal epithelial cells. Briefly: MTT antiproliferative activity, A549. As to conditions: read-out: IC50, A549. The gist of the method: as §1
[9] abbreviates: MTT, mean ± SEM, n=3, normal cells.

SMILES strings stand for the structures. Where two headings read alike, the source gives them in different places.

Regarding `C=C(C)[C@@H]1CC[C@]2(C(=O)O)CC[C@]3(C)[C@H](CC[C@@H]4[C@@]5(C)CC[C@H](O)C(C)(C)[C@@H]5CC[C@]43C)[C@@H]12` [BA, Betulinic acid], the half-maximal inhibitory concentration (IC50) in experiment [1] (Mus musculus, B16-F10, 72 h) is 27 ± 2.5 µM; in experiment [2] it was 17.5 to 38.3 µM; in experiment [3] (Homo sapiens, HELF) it was 62 ± 8.61 µM; in experiment [4] (Homo sapiens, HCT-116, 72 h), 27.3 ± 3.28 µM; in experiment [5] (Homo sapiens), 96.3 ± 7.99 µM; in experiment [6] (Homo sapiens, MCF7, 72 h) it was 17.5 ± 1.72 µM. The concentration for half-maximal inhibition (IC50) in experiment [7] (Homo sapiens, HepG2, 72 h) was determined as 30.4 ± 5.14 µM; in experiment [8] (Homo sapiens, A549, 72 h), 38.3 ± 5.9 µM.

`N.N.[Cl][Pt][Cl]` [Cisplatin]: the IC50 in experiment [1] (MTT, 72 h, concentration that caused 50% cell killing, mean ± SEM, n=3) turned out to be 11.7 ± 0.95 µM; in experiment [3] (setting [9]), 21.8 ± 3.03 µM; in experiment [4] (MTT, 72 h, mean ± SEM, n=3) it was 9.45 ± 1.04 µM; in experiment [5] (setting [9]), 9.17 ± 0.83 µM; in experiment [6] (MTT, 72 h, mean ± SEM, n=3), 7.83 ± 0.52 µM; in experiment [7] (MTT, 72 h, mean ± SEM, n=3), 4.77 ± 0.62 µM. Also, the IC50 in experiment [8] (MTT, 72 h, mean ± SEM, n=3) came to 12.7 ± 1.85 µM.

The values above are taken from paper PMC5774489 (OncoTargets and therapy, 2018).
